Reference: PubChem BioAssay
The source made the active and inactive calls.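 How the source made its calls, unless noted: active means viability at or below 10% of carrier control in both of two separate runs; inconclusive means viability at or below 10% in only one of the two runs; inactive means the rest.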

Key:
[1] = Her2 expression decrease, cell viability multiplex – SKBR3 breast tumor cells, AlphaScreen, ATP viability, primary screen (AID 461;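 active means Her2 level under about 52% in both replicate screens, with viability over 70% of control, limit read from the data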;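 on Her2 level: lower value means less Her2 protein in the cells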;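 on viability: percent of carrier control wells set as 100% viability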); settings: SKBR3 Her2 protein level, 18-24 h, measured here: SKBR3 viability, ATP luminescence, at 10 µM
[2] = target: Receptor tyrosine-protein kinase erbB-2 (Homo sapiens) (UniProt P04626); experiment: as above; settings: 18-24 h, at 10 µM, stronger effect = lower value
Receptor tyrosine-protein kinase erbB-2 (Homo sapiens), sequence (P04626 whole entry, looked up): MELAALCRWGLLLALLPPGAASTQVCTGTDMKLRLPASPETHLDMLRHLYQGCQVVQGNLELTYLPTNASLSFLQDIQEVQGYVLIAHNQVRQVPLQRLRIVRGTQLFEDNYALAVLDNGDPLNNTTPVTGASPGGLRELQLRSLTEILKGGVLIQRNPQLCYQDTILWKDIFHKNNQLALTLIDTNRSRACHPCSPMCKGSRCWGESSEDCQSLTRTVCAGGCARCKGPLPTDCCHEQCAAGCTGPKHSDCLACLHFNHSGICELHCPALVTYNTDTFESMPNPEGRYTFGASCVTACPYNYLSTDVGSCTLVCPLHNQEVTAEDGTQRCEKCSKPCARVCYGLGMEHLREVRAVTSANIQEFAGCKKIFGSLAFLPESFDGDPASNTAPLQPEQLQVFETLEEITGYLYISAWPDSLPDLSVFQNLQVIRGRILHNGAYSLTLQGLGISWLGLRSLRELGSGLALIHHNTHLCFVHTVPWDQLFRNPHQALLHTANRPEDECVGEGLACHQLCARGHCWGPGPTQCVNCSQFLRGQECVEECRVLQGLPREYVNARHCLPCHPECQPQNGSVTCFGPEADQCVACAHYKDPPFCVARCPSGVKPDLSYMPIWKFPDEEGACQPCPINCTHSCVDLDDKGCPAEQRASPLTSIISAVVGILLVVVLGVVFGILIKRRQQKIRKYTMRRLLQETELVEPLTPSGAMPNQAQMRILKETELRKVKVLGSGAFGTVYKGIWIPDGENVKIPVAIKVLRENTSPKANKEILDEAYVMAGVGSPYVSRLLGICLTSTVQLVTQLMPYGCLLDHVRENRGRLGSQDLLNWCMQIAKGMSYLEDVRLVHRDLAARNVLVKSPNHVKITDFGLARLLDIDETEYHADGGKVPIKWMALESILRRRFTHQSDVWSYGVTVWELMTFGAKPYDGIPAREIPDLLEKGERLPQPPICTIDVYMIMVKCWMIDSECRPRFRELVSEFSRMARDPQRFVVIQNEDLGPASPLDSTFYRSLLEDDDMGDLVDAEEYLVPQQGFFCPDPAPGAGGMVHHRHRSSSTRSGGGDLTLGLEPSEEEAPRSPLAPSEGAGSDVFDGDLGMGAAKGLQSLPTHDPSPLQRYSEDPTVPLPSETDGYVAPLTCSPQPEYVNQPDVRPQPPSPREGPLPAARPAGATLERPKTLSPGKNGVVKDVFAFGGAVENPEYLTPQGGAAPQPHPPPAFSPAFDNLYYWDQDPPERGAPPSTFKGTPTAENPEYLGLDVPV

[3] = reduced viability of SK-BR-3 breast cancer cells – cell-based, 24 h, human, pilot screen (AID 572); settings: SK-BR-3 viability, CellTiter-Glo luminescence, at 10 µM, stronger effect = lower value;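 further: compound exposure lasted between 18 and 24 h rather than exactly 24 h; 100% = carrier-treated control wells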
[4] = HUVEC growth inhibition – cell-based, human, primary screen (AID 575;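 active means viability at or below 30% in both replicate assays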;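 further: 100% = median of untreated cell wells with 0.1% DMSO on each plate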); settings: HUVEC proliferation, CellTiter-Glo luminescence, 72 h; at 10 µM; stronger effect = lower value
Procedure, shortened: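 Timing: 72 h treatment at 37 °C; material: HUVEC primary cells; technique: CellTiter-Glo luminescence measuring cellular ATP; controls: vehicle and MePR control wells; measure: percent of median DMSO-control luminescence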

[5] = H69AR cell proliferation blockers – human, duplicate replicates, primary screen (AID 580;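 active means viability at or under a set limit in both replicates, limit being median viability minus 3 SD, cut at about 48% in these data, passing the limit was not always enough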;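 further: 100% = mean luminescence of untreated wells and 0% = no signal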); settings: H69AR lung tumor cells viability, ATP luminescence, 72 h; at 10 µM; stronger effect = lower value
[6] = MRP1 drug-resistance reversers in H69AR cells – cell-based, doxorubicin co-treatment, pilot screen (AID 601;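 active means viability loss from added drug above about 55%, and viability with drug at most 40%, in both replicates, limit read from the data, passing the limit was not always enough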); settings: CellTiter-Glo, 72 h, at 10 µM; for differential viability (reversal): stronger effect = higher value
[7] = yeast transport mutant growth inhibition pilot in 384-well plates, post-Golgi transport modulator project (AID 636; in the data active means inhibition above about 31%); settings: absorbance 615 nm, about 18 h, stronger effect = higher value
[8] = growth suppression of yeast trafficking mutant, preliminary HTS, modulators of trafficking downstream of Golgi apparatus project, 1536-format plate, OD 615 nm (AID 637; in the data active means inhibition above about 30%); settings: yeast transport mutant growth, absorbance 615 nm, 18 h; stronger effect = higher value
[9] = H69AR cells + 2 uM doxorubicin, measured here: viability with 2 uM doxorubicin, stronger effect = lower value
[10] = H69AR cells, compound alone cytotoxicity

Compound	viability [1] [%]	Her2 level [2]	viability [3]	viability [4]	viability [5]	differential viability (reversal) ([6]; H69AR cells + 2 uM doxorubicin)	viability [6, 9] [%]	viability [6, 10] [%]	inhibition [7]	inhibition [8]
Cc1sc(NC(=O)CSc2nnc(COc3ccccc3)n2C)c(C#N)c1C	83	75.5% (inactive)	83% (inactive)	72.2% (inactive)	70.3% (inactive)	-3.05% (inactive)	73.3	70.3	-1.3% (inactive)	-7.3% (inactive)
O=C(CCN1CCN(C(=O)c2ccco2)CC1)Nc1ccc(F)cc1	97.5	95% (inactive)	97.5% (inactive)	99.8% (inactive)	97% (inactive)	6.06% (inactive)	90.9	97	-4.93% (inactive)	2.95% (inactive)
Cc1cc2cc(CN(CCCN3CCOCC3)C(=O)NC3CCCCC3)c(=O)[nH]c2cc1C	73.5	83% (inactive)	73.5% (inactive)	70.2% (inactive)	82.8% (inactive)	6.29% (inactive)	76.5	82.8	-5.07% (inactive)	-2.26% (inactive)
O=C(NCC1CCCO1)c1ccccc1-c1nc(-c2ccc(Cl)cc2)no1 (stereo not given)	78.5	87.5% (inactive)	78.5% (inactive)	76% (inactive)	95.1% (inactive)	6.99% (inactive)	88.1	95.1	-5.68% (inactive)	1.8% (inactive)
Cc1cc(C)n(S(=O)(=O)Cc2ccccc2)n1	102	135% (inactive)	102% (inactive)	97.4% (inactive)	92.2% (inactive)	-0.205% (inactive)	92.4	92.2	-6.32% (inactive)	4.59% (inactive)
CC(C)Cn1c(N)c(C(=O)COC(=O)c2ccc3c(c2)OCCO3)c(=O)n(C)c1=O	87	102% (inactive)	87% (inactive)	71.3% (inactive)	91.8% (inactive)	-6.76% (inactive)	98.6	91.8	-4.46% (inactive)	0.16% (inactive)
CCN(CC)S(=O)(=O)c1ccc(Br)c(OC)c1	106	84% (inactive)	106% (inactive)	90.4% (inactive)	96.3% (inactive)	5.01% (inactive)	91.3	96.3	-6.89% (inactive)	-2.13% (inactive)
CCCCOCCCNC(=O)c1cccs1	103	102% (inactive)	103% (inactive)	97.8% (inactive)	104% (inactive)	11.5% (inactive)	92.5	104	-2.21% (inactive)	-3.17% (inactive)
Cc1ccc(-n2c(=O)c(C#N)cc3c(=O)n4ccccc4nc32)cc1	100	84.5% (inactive)	100% (inactive)	62.1% (inactive)	97% (inactive)	7.35% (inactive)	89.6	97	-4.59% (inactive)	2.06% (inactive)
CN(C)S(=O)(=O)c1ccc(Oc2ccc(S(=O)(=O)N(C)C)cc2)cc1	80.5	96.5% (inactive)	80.5% (inactive)	54.4% (inactive)	93.8% (inactive)	-0.755% (inactive)	94.6	93.8	-2.4% (inactive)	-7.14% (inactive)
CCCNC(=O)c1ccccc1NC(=O)CN(c1ccccc1OCC)S(C)(=O)=O	87	111% (inactive)	87% (inactive)	112% (inactive)	98.1% (inactive)	7.5% (inactive)	90.6	98.1	-0.13% (inactive)	-2.33% (inactive)
c1ccc(-c2nnc(CN3CCC4(CC3)OCCO4)o2)cc1	110	91.5% (inactive)	110% (inactive)	96.9% (inactive)	98.7% (inactive)	8.52% (inactive)	90.2	98.7	-0.79% (inactive)	14.5% (inactive)
O=C(CCC(=O)OCCCC(F)(F)C(F)(F)F)NC1CCCCC1	123	112% (inactive)	123% (inactive)	112% (inactive)	95.3% (inactive)	3.4% (inactive)	91.9	95.3	-5.47% (inactive)	-3.23% (inactive)
CCCC1(C(=O)OCC)NC(c2ccc(N(C)C)cc2)C2C(=O)N(c3ccc(F)cc3)C(=O)C21 (stereo not given)	90	97% (inactive)	90% (inactive)	104% (inactive)	112% (inactive)	13.8% (inactive)	98.2	112	0% (inactive)	-2.67% (inactive)
CCOc1ccc2nc(SCc3ccc(C(=O)OC)o3)[nH]c2c1	77	87.5% (inactive)	77% (inactive)	89.5% (inactive)	109% (inactive)	12.7% (inactive)	96.4	109	-0.4% (inactive)	-2.42% (inactive)
Cc1cc(C)c(S(=O)(=O)Nc2cccnc2)c(C)c1	100	91% (inactive)	100% (inactive)	105% (inactive)	97.8% (inactive)	8.71% (inactive)	89.1	97.8	-4.93% (inactive)	-0.16% (inactive)

Compound	viability [1] [%]	Her2 level [2]	viability [3]	viability [4]	viability [5]	differential viability (reversal) ([6]; H69AR cells + 2 uM doxorubicin)	viability [6, 9] [%]	viability [6, 10] [%]	inhibition [7]	inhibition [8]
CC(C)[C@H](NC(=O)[C@@H]1CSCN1C(=O)OC(C)(C)C)C(=O)NCC1CCC(C(=O)O)CC1 (stereo not given in full)	105	104% (inactive)	105% (inactive)	113% (inactive)	102% (inactive)	2.67% (inactive)	99.3	102	-3.33% (inactive)	-3.23% (inactive)
c1cncc(-c2nnc3n2N=C(c2cccs2)CS3)c1	90.5	73.5% (inactive)	90.5% (inactive)	78.2% (inactive)	92.5% (inactive)	4.06% (inactive)	88.5	92.5	-4.34% (inactive)	-0.83% (inactive)
O=C(c1ccccc1)c1ccncc1	100	76.5% (inactive)	100% (inactive)	100% (inactive)	92.4% (inactive)	-3.62% (inactive)	96	92.4	-6.05% (inactive)	5.33% (inactive)
CCn1c(SCC(=O)c2ccc(F)cc2)nnc1-c1ccoc1C	104	97.5% (inactive)	104% (inactive)	104% (inactive)	106% (inactive)	19.3% (inactive)	86.9	106	-6.1% (inactive)	-0.95% (inactive)
CN(C)S(=O)(=O)c1ccc(/C(O)=C2/C(=O)C(=O)N(CCN3CCCCC3)C2c2cccnc2)cc1 (stereo not given)	87	166% (inactive)	87% (inactive)	92.1% (inactive)	87.3% (inactive)	-3.39% (inactive)	90.7	87.3	6.54% (inactive)	11.3% (inactive)
Cn1c(=O)c2nc(Cl)n(Cc3ccc(Cl)cc3Cl)c2n(C)c1=O	96	75% (inactive)	96% (inactive)	105% (inactive)	88.3% (inactive)	12.5% (inactive)	75.9	88.3	-3.2% (inactive)	7.58% (inactive)
CCOCCCNC(=O)c1c[nH]c2ccc(S(=O)(=O)Nc3cccc(OC)c3)cc2c1=O	108	106% (inactive)	108% (inactive)	83.4% (inactive)	99.9% (inactive)	6.57% (inactive)	93.3	99.9	-5.66% (inactive)	-8.71% (inactive)
COc1ccc(C)cc1S(=O)(=O)N(CC(=O)O)c1ccccc1	118	114% (inactive)	118% (inactive)	106% (inactive)	86.1% (inactive)	-11.2% (inactive)	97.2	86.1	-2.84% (inactive)	4.75% (inactive)
CCOC(=O)c1c(C)c(C(=O)NCCN2CCOCC2)c(C)n1C	89.5	91% (inactive)	89.5% (inactive)	107% (inactive)	86.7% (inactive)	-3.83% (inactive)	90.5	86.7	-10.7% (inactive)	1.11% (inactive)
O=C(CCc1nc2ccccc2[nH]1)Nc1ccc2c(c1)OCO2	79	126% (inactive)	79% (inactive)	48.6% (inactive)	90.8% (inactive)	-2.33% (inactive)	93.1	90.8	0.9% (inactive)	-4.33% (inactive)
CCCCn1nnc(NC(=O)c2cc3ccccc3o2)n1	107	88.5% (inactive)	107% (inactive)	119% (inactive)	81.6% (inactive)	-8.71% (inactive)	90.3	81.6	0.13% (inactive)	8% (inactive)
CN(C)C(=O)c1ccc(COc2ccccc2Br)o1	110	84% (inactive)	110% (inactive)	88.5% (inactive)	90.7% (inactive)	13% (inactive)	77.8	90.7	-9.05% (inactive)	0.48% (inactive)
COc1ccc(OC)c(C(=O)c2nc3c(n2O)CCCCC3)c1	78.5	122% (inactive)	78.5% (inactive)	99.9% (inactive)	93.2% (inactive)	-4.37% (inactive)	97.6	93.2	-5.13% (inactive)	0.98% (inactive)
CCN(Cc1cc2cc(OC)ccc2[nH]c1=O)C(=O)Cc1ccc(OC)cc1	91	87.5% (inactive)	91% (inactive)	96.5% (inactive)	88.2% (inactive)	6.29% (inactive)	81.9	88.2	-0.66% (inactive)	-3.44% (inactive)
CCn1c(SCC(=O)NCc2ccco2)nc2c(c1=O)SC(C)C2 (stereo not given)	95	91% (inactive)	95% (inactive)	103% (inactive)	91.3% (inactive)	-0.41% (inactive)	91.7	91.3	-4.4% (inactive)	-0.98% (inactive)
